The source made the active and inactive calls. The rule behind the calls is not given here.
Columns and labels:
[1] = tested on: Hs-578T; assay: Cytotoxicity against human Hs 578T cells at 0.5 uM after 3 days by DAPI staining-based fluorescence microscopic method relative to control; type: functional; settings: in the assay text read “at 1 uM” for “at 0.5 uM”
In short: (§1)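 Controls were 0.5% DMSO (negative) and 1 μM doxorubicin (positive). Cells were fixed in 3.7% formaldehyde, stained with 0.4 μg mL–1 DAPI, and nuclei counted by automated fluorescence microscopy. Proliferation % and cell-loss % were calculated against a 24 h cell count and the DMSO 72 h count.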

[2] = tested on: MDA-MB-468; assay: Cytotoxicity against human MDA-MB-468 cells at 0.5 uM after 3 days by DAPI staining-based fluorescence microscopic method relative to control; type: functional; settings: in the assay text read “at 1 uM” for “at 0.5 uM”; in short: as §1
[3] = tested on: HCC38; assay: Cytotoxicity against human HCC38 cells at 0.5 uM after 3 days by DAPI staining-based fluorescence microscopic method relative to control; type: functional; settings: in the assay text read “at 1 uM” for “at 0.5 uM”; in short: as §1
[4] = tested on: MDA-MB-231; assay: Cytotoxicity against human MDA-MB-231 cells at 0.5 uM after 3 days by DAPI staining-based fluorescence microscopic method relative to control; type: functional; settings: in the assay text read “at 1 uM” for “at 0.5 uM”; in short: as §1
[5] = tested on: HMEC; assay: Cytotoxicity against immortalized HMEC at 0.5 uM after 3 days by DAPI staining-based fluorescence microscopic method relative to control; type: cell-based; settings: human, 72 h, 1 µM, in the assay text read “at 1 uM” for “at 0.5 uM”; in short: as §1
[6] = tested on: MCF7; assay: Cytotoxicity against human MCF7 cells at 0.5 uM after 3 days by DAPI staining-based fluorescence microscopic method relative to control; type: functional; settings: in the assay text read “at 1 uM” for “at 0.5 uM”; in short: as §1
[7] = tested on: T47D; assay: Cytotoxicity against human T47D cells at 0.5 uM after 3 days by DAPI staining-based fluorescence microscopic method relative to control; type: functional; settings: in the assay text read “at 1 uM” for “at 0.5 uM”; in short: as §1
[8] = tested on: BT-549; assay: Cytotoxicity against human BT549 cells at 0.5 uM after 3 days by DAPI staining-based fluorescence microscopic method relative to control; type: functional; settings: in the assay text read “at 1 uM” for “at 0.5 uM”; in short: as §1
[9] = tested on: MDA-MB-231; assay: Induction of nuclear morphological changes in human MDA-MB-231 cells assessed as nuclear fragmentation by Hoechst 33342 staining-based fluorescence microscopic method; type: functional, cell-based
In short: (§2)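 Stained 60 min with 1 μg mL–1 Hoechst 33342 and 300 nM MitoTracker Deep Red in RPMI/10% FBS, then imaged by automated fluorescence microscopy. Mitochondrial mass taken as mean cytoplasmic MitoTracker intensity. Nuclear fragmentation index from an apoptosis image-analysis module.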

[10] = tested on: HCC38; assay: Cytotoxicity against human HCC38 cells at 20 uM after 3 days by DAPI staining-based fluorescence microscopic method relative to control; type: functional
[11] = tested on: MDA-MB-231; assay: Cytotoxicity against human MDA-MB-231 cells at 20 uM after 3 days by DAPI staining-based fluorescence microscopic method relative to control; type: functional
[12] = tested on: BT-549; assay: Cytotoxicity against human BT549 cells at 20 uM after 3 days by DAPI staining-based fluorescence microscopic method relative to control; type: functional
[13] = tested on: Hs-578T; assay: Cytotoxicity against human Hs 578T cells at 20 uM after 3 days by DAPI staining-based fluorescence microscopic method relative to control; type: functional
[14] = tested on: MDA-MB-468; assay: Cytotoxicity against human MDA-MB-468 cells at 20 uM after 3 days by DAPI staining-based fluorescence microscopic method relative to control; type: functional
[15] = tested on: SK-BR-3; assay: Cytotoxicity against human SKBR3 cells at 20 uM after 3 days by DAPI staining-based fluorescence microscopic method relative to control; type: functional
[16] = tested on: MDA-MB-231; assay: Cell cycle arrest in human MDA-MB-231 cells assessed as accumulation at M phase at 25 uM after 72 hrs by pHH3 detection-based fluorescence microscopic method; type: functional
In short: (§3)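 Cells exposed 72 h to 0.2–25 μM, then pulsed 30 min with 30 μM EdU. Fixed in 3.7% paraformaldehyde, permeabilised with 0.1% Triton X100. EdU click-labelled with AF488. Blocked in 3% BSA, then anti-pHH3 (S10) 1:250 and AF647 secondary with Hoechst. S and M phases scored by automated imaging cell-cycle module.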

[17] = tested on: T47D; assay: Cytotoxicity against human T47D cells at 20 uM after 3 days by DAPI staining-based fluorescence microscopic method relative to control; type: functional
[18] = tested on: MDA-MB-231; assay: Cytotoxicity against human MDA-MB-231 cells by MitoTracker Deep Red staining-based fluorescence microscopic method; type: functional, cell-based; in short: as §2
[19] = tested on: MDA-MB-231; assay: Induction of reactive oxygen species generation in human MDA-MB-231 cells at 6 uM after 3 hrs by H2DCFDA dye-based fluorescence microscopic method relative to control; type: functional
In short: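 Exposed 3 or 24 h to 6 μM, with or without 3 mM N-acetyl-L-cysteine. Cells then loaded with 10 μM H2DCFDA for 30 min at 37 °C, washed with PBS, and fluorescence intensity read by automated fluorescence microscopy.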

[20] = tested on: MCF7; assay: Cytotoxicity against human MCF7 cells at 20 uM after 3 days by DAPI staining-based fluorescence microscopic method relative to control; type: functional
[21] = tested on: MDA-MB-231; assay: Induction of necrosis in human MDA-MB-231 cells at 40 uM after 24 hrs by acridine orange/ethidium bromide staining-based flow cytometric method; type: functional, cell-based
[22] = tested on: MDA-MB-231; assay: Antiproliferative activity against human MDA-MB-231 cells after 3 days by DAPI staining-based fluorescence microscopic method; type: functional, cell-based; settings: MDA-MB-231, 72 h
In short: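 Fixed in 3.7% formaldehyde, nuclei stained with 0.4 μg mL–1 DAPI, counted by automated fluorescence microscopy. Proliferation normalised to 0.5% DMSO and to 24 h cell count; IC50 from dose response.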

[23] = tested on: MDA-MB-231; assay: Cell cycle arrest in human MDA-MB-231 cells assessed as accumulation at S phase at 25 uM after 72 hrs by EdU incorporation-based fluorescence microscopic method; type: functional; in short: as §3
[24] = tested on: MDA-MB-231; assay: Induction of reactive oxygen species generation in human MDA-MB-231 cells at 6 uM after 3 hrs in presence of N-acetyl-L-cysteine by H2DCFDA dye-based fluorescence microscopic method; type: functional, cell-based; settings: 20 uM, in the assay text read “at 20 uM” for “at 6 uM”
In short: (§4)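 MDA-MB-231 cells were exposed for 3 or 24 h, with or without 3 mM N-acetyl-L-cysteine. Intracellular ROS was probed with 10 μM H2DCFDA for 30 min at 37 °C. After a PBS wash, fluorescence intensity was quantified by automated fluorescence microscopy. Cells were grown at 37 °C, 5% CO2.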

[25] = tested on: MDA-MB-231; assay: Induction of reactive oxygen species generation in human MDA-MB-231 cells at 20 uM after 24 hrs by H2DCFDA dye-based fluorescence microscopic method; type: functional, cell-based; in short: as §4
[26] = tested on: MDA-MB-231; assay: Induction of reactive oxygen species generation in human MDA-MB-231 cells at 6 uM after 24 hrs by H2DCFDA dye-based fluorescence microscopic method; type: functional, cell-based; settings: 20 uM, in the assay text read “at 20 uM” for “at 6 uM”; in short: as §4
[27] = tested on: MDA-MB-231; assay: Antiproliferative activity against human MDA-MB-231 cells at 20 uM after 3 days by DAPI staining-based fluorescence microscopic method relative to control; type: functional; in short: as §1

COc1cccc2c1C(=O)c1c(O)c3c(c(O)c1C2=O)C[C@@](O)(C(=O)CO)C[C@@H]3O[C@H]1C[C@H](N)[C@H](O)[C@H](C)O1 [DOXORUBICIN]
Activity [1]: 0.2 - 50%
Activity [2]: 0.2 - 50%
Activity [3]: 0.2 - 50%
Activity [4]: 0.2 - 50%
Activity [5]: 23.9%
Activity [6]: 0.2 - 50%
Activity [7]: 0.2 - 50%
Activity [8]: 0.2 - 50%

COc1cc(/C=C/C(=O)N2CCC(=O)CC2)cc(OC)c1O
Activity [9]: Active
Activity [10]: >=15 - 80%
Activity [11]: 60%
Activity [12]: >=15 - 80%
Activity [13]: >=15 - 80%
Activity [14]: >=15 - 80%
Activity [15]: >=15 - 80%
Activity [16]: inactive
Activity [17]: >=15 - 80%
Activity [18]: Active
Activity [19]: 20%
Activity [20]: >=15 - 80%
Activity [21]: Active
IC50 [22]: 6.6 µM
Activity [23]: inactive

COc1cc(/C=C/C(=O)N2CCCCC2)cc(OC)c1O
Activity [9]: inactive
Activity [24]: inactive
Activity [25]: inactive
Activity [26]: inactive
Activity [18]: inactive

COc1cc(CCC(=O)N2C=CC(=O)CC2)cc(OC)c1OC
Activity [27]: inactive

COc1cc(/C=C/C(=O)N2C=CC(=O)CC2)cc(OC)c1OC
Activity [27]: 50%

O=C1C=CN(C(=O)/C=C/c2ccccc2)CC1
Activity [27]: 50%

From ChEMBL document CHEMBL4251545, “Design and synthesis of cenocladamide analogues and their evaluation against breast cancer cell lines” (Medchemcomm, 2017)
